Source: ChEMBL document CHEMBL1156993, “Benzyl prolinate derivatives as novel selective KCC2 blockers” (Bioorg Med Chem Lett, 2010)
≈ marks a conversion by molar mass, not a printed value. Each block holds one compound with its values, some of them ahead of it.

Legend:
[1] = Antagonist activity to dog NKCC1 transporter expressed in MDCK cells assessed as inhibition of Cl- free medium-stimulated Rb+ influx at 100 uM after 45 mins by atomic absorption spectroscopy; assay type: functional, Canis lupus familiaris; conditions: for inhibition at 100 µM: Canis lupus familiaris, MDCK, 0.75 h
Method in brief: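 MDCK cells express endogenous canine NKCC1. NKCC1 is activated by incubating the cells for 2 h in Cl−-free medium. Rb+ influx is then stimulated for 45 min by adding 20 mM RbCl to the extracellular solution. Intracellular Rb+ is quantified by atomic absorption spectroscopy, and results are given as percent inhibition.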

[2] = molecular target: T1, Solute carrier family 12 member 5 (Rattus norvegicus, UniProt Q63633); test: Antagonist activity of rat KCC2 transporter expressed in human SK-Hep cells assessed as inhibition of N-ethylmaleimide-mediated Rb+ influx after 10 mins by atomic absorption spectroscopy; assay type: functional, cell-based
T1 sequence (Q63633 whole entry): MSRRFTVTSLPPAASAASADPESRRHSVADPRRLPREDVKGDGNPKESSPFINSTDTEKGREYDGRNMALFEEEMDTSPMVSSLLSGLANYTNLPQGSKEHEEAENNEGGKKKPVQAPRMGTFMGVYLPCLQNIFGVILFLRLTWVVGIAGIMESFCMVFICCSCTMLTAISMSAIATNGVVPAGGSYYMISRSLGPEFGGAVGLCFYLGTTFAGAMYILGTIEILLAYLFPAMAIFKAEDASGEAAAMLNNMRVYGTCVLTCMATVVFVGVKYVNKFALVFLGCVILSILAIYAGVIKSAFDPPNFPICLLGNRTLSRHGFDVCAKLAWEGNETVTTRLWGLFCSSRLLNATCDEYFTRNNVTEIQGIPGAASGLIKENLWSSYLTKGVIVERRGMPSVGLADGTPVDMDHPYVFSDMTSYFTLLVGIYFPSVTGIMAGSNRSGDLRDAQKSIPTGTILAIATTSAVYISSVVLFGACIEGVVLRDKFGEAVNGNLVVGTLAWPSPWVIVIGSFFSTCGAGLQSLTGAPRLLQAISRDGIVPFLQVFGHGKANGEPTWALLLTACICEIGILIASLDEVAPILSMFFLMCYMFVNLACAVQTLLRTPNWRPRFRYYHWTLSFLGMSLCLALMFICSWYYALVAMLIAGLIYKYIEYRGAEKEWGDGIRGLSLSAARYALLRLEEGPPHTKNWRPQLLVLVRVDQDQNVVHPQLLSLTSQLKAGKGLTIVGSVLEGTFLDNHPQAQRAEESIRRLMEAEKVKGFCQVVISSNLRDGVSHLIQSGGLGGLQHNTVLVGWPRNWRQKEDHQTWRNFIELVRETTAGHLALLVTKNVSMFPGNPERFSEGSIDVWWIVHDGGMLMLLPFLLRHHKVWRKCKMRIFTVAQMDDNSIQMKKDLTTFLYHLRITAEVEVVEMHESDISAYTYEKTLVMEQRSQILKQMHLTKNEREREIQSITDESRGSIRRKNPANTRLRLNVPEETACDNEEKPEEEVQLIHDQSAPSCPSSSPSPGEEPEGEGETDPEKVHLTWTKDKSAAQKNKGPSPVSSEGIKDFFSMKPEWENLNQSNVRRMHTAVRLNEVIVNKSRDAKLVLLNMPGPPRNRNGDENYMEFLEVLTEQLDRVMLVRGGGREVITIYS
Method in brief: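 Rat KCC2 stably expressed in a selected clone. The co-transporter is activated with N-ethylmaleimide in the presence of the test compound, and Rb+ influx is started by adding 5 mM RbCl to the extracellular medium. Influx is stopped after 10 min by repeated washes. Intracellular Rb+ is measured by atomic absorption spectroscopy, and IC50 is reported.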

[3] = Intrinsic clearance in rat hepatocytes assessed per 10^6 cells
[4] = Intrinsic clearance in rat microsomes assessed per mg of protein; assay type: ADME, Microsome
CYP2D6 = CYP2D6 (Homo sapiens, UniProt P10635); test: Inhibition of human CYP2D6 at 50 uM; assay type: ADME
[5] = Half life in Wistar rat at 1 mg/kg, iv; assay type: ADME, organism-based; set-up: dose 1 mg/kg, route intravenous; conditions: in vivo
Method in brief: (§1)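 Male Wistar rats are dosed at 1 mg/kg iv for half-life and clearance, and at 6 mg/kg po for AUC, Cmax and oral bioavailability.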

[6] = Clearance in Wistar rat at 1 mg/kg, iv; assay type: ADME, organism-based; set-up: dose 1 mg/kg, route intravenous; conditions: in vivo; method in brief: as §1
[7] = Aqueous solubility in PBS buffer at pH 7.4; assay type: physicochemical
CYP2C9 = CYP2C9 (Homo sapiens, UniProt P11712); test: Inhibition of human CYP2C9 at 50 uM; assay type: ADME
[8] = AUC in Wistar rat at 6 mg/kg, po; assay type: ADME, organism-based; set-up: dose 6 mg/kg, route oral; conditions: plasma; method in brief: as §1
[9] = Oral bioavailability in Wistar rat at 6 mg/kg; assay type: ADME, organism-based; conditions: in vivo; method in brief: as §1
[10] = Drug level in NMRI mouse brain at 43.3 mg/kg, ip after 5 mins; assay type: ADME, organism-based; set-up: dose 43.3 mg/kg, route intraperitoneal; conditions: read-out: Drug uptake
Method in brief: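 NMRI mice are dosed ip at 43.3 mg/kg. Plasma and brain exposure are determined 5 min after dosing, and free brain concentration is reported.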

[11] = Cmax in Wistar rat at 6 mg/kg, po; assay type: ADME, organism-based; set-up: dose 6 mg/kg, route oral; conditions: in vivo; method in brief: as §1
CYP3A4 = CYP3A4 (Homo sapiens, UniProt P08684); test: Inhibition of human CYP3A4 at 50 uM; assay type: ADME
[12] = Apparent permeability across human Caco-2 cells; assay type: ADME, cell-based
CYP2C19 = CYP2C19 (Homo sapiens, UniProt P33261); test: Inhibition of human CYP2C19 at 50 uM; assay type: ADME
Sequence of CYP2C19 (P33261 whole entry): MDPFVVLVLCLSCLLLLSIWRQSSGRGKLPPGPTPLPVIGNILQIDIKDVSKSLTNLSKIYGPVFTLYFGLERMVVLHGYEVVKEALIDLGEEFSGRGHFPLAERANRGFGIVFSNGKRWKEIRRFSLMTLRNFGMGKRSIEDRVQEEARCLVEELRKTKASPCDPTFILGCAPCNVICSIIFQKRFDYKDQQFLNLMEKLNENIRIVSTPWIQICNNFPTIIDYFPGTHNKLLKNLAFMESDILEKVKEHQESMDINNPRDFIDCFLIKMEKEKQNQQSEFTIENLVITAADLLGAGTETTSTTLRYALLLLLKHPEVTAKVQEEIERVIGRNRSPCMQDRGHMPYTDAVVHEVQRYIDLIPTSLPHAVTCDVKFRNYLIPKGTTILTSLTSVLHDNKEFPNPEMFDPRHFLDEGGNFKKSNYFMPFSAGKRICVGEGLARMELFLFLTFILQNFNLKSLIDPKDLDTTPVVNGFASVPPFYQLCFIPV

Sequence of CYP2D6 (P10635 whole entry): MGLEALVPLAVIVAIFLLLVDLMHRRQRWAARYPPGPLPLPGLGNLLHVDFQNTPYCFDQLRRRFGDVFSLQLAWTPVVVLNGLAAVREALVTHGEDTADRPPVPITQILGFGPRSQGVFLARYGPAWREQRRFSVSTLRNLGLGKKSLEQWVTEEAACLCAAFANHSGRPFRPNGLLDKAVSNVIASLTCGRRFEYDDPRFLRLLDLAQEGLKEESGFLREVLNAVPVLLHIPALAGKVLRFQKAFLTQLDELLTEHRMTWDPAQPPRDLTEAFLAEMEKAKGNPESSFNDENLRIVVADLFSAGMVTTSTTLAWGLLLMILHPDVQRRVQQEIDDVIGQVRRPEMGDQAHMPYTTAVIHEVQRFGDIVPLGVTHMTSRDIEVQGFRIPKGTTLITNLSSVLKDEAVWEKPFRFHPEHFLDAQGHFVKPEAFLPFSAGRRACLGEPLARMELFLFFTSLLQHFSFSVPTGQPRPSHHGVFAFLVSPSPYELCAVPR
Sequence of CYP2C9 (P11712 whole entry): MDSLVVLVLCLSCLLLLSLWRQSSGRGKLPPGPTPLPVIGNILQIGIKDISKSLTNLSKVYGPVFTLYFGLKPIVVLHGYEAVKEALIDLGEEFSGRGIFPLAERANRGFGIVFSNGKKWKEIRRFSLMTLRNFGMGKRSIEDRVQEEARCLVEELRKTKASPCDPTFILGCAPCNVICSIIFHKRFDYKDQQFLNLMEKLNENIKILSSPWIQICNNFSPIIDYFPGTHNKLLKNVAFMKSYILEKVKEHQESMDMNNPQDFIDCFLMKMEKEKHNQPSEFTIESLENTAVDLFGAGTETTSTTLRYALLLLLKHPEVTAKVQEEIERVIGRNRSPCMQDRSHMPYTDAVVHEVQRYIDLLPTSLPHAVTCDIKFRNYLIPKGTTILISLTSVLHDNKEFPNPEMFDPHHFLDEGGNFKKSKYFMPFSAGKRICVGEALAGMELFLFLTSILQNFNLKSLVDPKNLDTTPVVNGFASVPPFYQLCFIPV
Sequence of CYP3A4 (P08684 whole entry): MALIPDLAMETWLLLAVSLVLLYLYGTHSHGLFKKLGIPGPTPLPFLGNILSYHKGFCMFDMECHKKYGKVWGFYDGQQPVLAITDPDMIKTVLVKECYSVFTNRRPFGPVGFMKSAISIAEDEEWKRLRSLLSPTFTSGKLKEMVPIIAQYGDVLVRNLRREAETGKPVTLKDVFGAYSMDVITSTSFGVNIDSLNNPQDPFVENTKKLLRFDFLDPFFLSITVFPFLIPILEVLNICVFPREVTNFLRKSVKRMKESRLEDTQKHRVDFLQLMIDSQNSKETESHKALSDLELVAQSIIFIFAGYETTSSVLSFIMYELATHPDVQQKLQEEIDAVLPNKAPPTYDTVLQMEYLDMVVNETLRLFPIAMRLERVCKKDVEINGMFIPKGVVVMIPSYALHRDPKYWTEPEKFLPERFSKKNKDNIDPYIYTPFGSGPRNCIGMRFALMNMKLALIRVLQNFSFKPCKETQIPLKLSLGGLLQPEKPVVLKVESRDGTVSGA

Structure (SMILES): CC(=O)N1CCCC1(Cc1ccccc1)C(=O)OCC1CCCCC1 (stereo unspecified)
IC50 [2]: 63000 nM

Structure (SMILES): CC(=O)N1CCCC1(Cc1ccccc1)C(=O)NCc1ccccc1 (stereo unspecified)
IC50 [2]: 100000 nM

Structure (SMILES): O=C(c1ccccc1)N1CCCC1(Cc1ccccc1)C(=O)OCc1ccccc1 (stereo unspecified)
IC50 [2]: 4000 nM

Structure (SMILES): O=C(OCc1ccccc1)C1(Cc2ccccc2)CCCN1 (stereo unspecified)
IC50 [2]: > 100000 nM

Structure (SMILES): CC(=O)N1CCCC1(Cc1ccccc1)C(=O)OCc1ccncc1 (stereo unspecified)
IC50 [2]: > 100000 nM

Structure (SMILES): CCN1CCCC1(Cc1ccccc1)C(=O)OCc1ccccc1 (stereo unspecified)
IC50 [2]: > 100000 nM

Structure (SMILES): CC(=O)N1CCCC1(Cc1ccc(F)cc1C(F)(F)F)C(=O)OCc1ccccc1 (stereo unspecified)
IC50 [2]: 4000 nM

Structure (SMILES): CC(=O)N1CCCC1(Cc1ccccc1)C(=O)OCc1ccc(S(C)(=O)=O)cc1 (stereo unspecified)
IC50 [2]: > 100000 nM

Structure (SMILES): CS(=O)(=O)N1CCCC1(Cc1ccccc1)C(=O)OCc1ccccc1 (stereo unspecified)
solubility [7]: 1 µg/mL (≈ 2.68 µM) | inhibition at 100 µM [1]: < 20% | IC50 [2]: 1600 nM | hepatocyte CLint [3]: 23 µL/min/1e6 cells | microsomal CLint [4]: 400 µL/min/mg

Structure (SMILES): CC(=O)N1CCCC1(Cc1ccccc1)C(=O)OCc1ccccc1 (single isomer, unassigned; (-))
IC50 [2]: 50000 nM | CL [4]: 392 µL/min/mg

Structure (SMILES): CC(=O)N1CCCC1(Cc1ccccc1)C(=O)OCc1cccc(Cl)c1 (stereo unspecified)
IC50 [2]: 2500 nM

Structure (SMILES): COC(=O)C1(Cc2ccccc2)CCCN1C(C)=O (stereo unspecified)
IC50 [2]: > 100000 nM

Structure (SMILES): CC(=O)N1CCCC1(Cc1ccccc1)C(=O)OCCc1ccccc1 (stereo unspecified)
IC50 [2]: 10000 nM

Compounds with a lower IC50 [2], results first:

IC50 [2]: 250 nM | hepatocyte CLint [3]: 24 µL/min/1e6 cells | microsomal CLint [4]: 107 µL/min/mg
Structure (SMILES): CC(=O)N1CCCC1(Cc1cccc(S(C)(=O)=O)c1)C(=O)OCc1ccccc1 (stereo unspecified)
inhibition at 100 µM [1]: 25%

IC50 [2]: 790 nM
Structure (SMILES): CC(=O)N1CCCC1(Cc1ccc(C)cc1)C(=O)OCc1ccccc1 (stereo unspecified)

inhibition at 50 µM (CYP2D6): < 30% | half-life [5]: 18 min | clearance [6]: 26 mL/min/kg | solubility [7]: 500 µg/mL (≈ 1200 µM) | inhibition at 50 µM (CYP2C9): < 30% | AUC [8]: 726 ng·h/mL | bioavailability [9]: 18% | concentration at 5 min [10]: 6 µM | IC50 [2]: 1000 nM | Cmax [11]: 457 ng/mL | inhibition at 50 µM (CYP3A4): < 30% | Papp [12]: 31 ×10⁻⁶ cm/s | hepatocyte CLint [3]: 12 µL/min/1e6 cells | inhibition at 50 µM (CYP2C19): < 30% | microsomal CLint [4]: 16 µL/min/mg
Structure (SMILES): CC(=O)N1CCCC1(Cc1ccc(S(C)(=O)=O)cc1)C(=O)OCc1ccccc1 (stereo in doubt; 13)
inhibition at 100 µM [1]: 35%

IC50 [2]: 400 nM
Structure (SMILES): COC(=O)N1CCCC1(Cc1ccccc1)C(=O)OCc1ccccc1 (stereo unspecified)

IC50 [2]: 400 nM
Structure (SMILES): CC(=O)N1CCCC1(Cc1ccc(S(C)(=O)=O)cc1)C(=O)OCc1ccccc1 (single isomer, unassigned; (+))

IC50 [2]: 320 nM
Structure (SMILES): CC(=O)N1CCCC1(Cc1cccc(C#N)c1)C(=O)OCc1ccccc1 (stereo unspecified)

IC50 [2]: 80 nM
Structure (SMILES): CC(=O)N1CCCC1(Cc1cccc(C(F)(F)F)c1)C(=O)OCc1ccccc1 (stereo unspecified)

IC50 [2]: 50 nM
Structure (SMILES): COc1ccc(CC2(C(=O)OCc3ccccc3)CCCN2C(C)=O)cc1C(F)(F)F (stereo unspecified)

IC50 [2]: 320 nM
Structure (SMILES): CC(=O)N1CCCC1(Cc1ccccc1)C(=O)OCc1ccccc1 (single isomer, unassigned; (+))
inhibition (INH) [1]: 14%

IC50 [2]: 790 nM
Structure (SMILES): CC(=O)N1CCCC1(Cc1ccccc1)C(=O)OCc1ccc(C)cc1 (stereo unspecified)

solubility [7]: 3 µg/mL (≈ 8.73 µM) | IC50 [2]: 1000 nM | microsomal CLint [4]: 382 µL/min/mg
Structure (SMILES): CC(=O)N1CCCC1(CC1CCCCC1)C(=O)OCc1ccccc1 (stereo unspecified)
inhibition at 100 µM [1]: 39%
